Experimental data from ChEMBL document CHEMBL1146312, “Synthesis of OSW saponin analogs with modified sugar residues and their antiproliferative activities” (Bioorg Med Chem Lett, 2007).

Experiments:
Format in all cases: functional, cell-based
HeLa = test: Antiproliferative activity against human HeLa cells
Outline: (§1)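 Proliferation of human RKO colon carcinoma, Jurkat T-cell leukemia and HeLa cervical cancer cells was followed by [3H]-thymidine incorporation. IC50 values were taken from this read-out.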

Jurkat = test: Antiproliferative activity against human Jurkat cells; outline: as §1
RKO = test: Antiproliferative activity against human RKO cells; outline: as §1

Row | IC50 (HeLa) | IC50 (Jurkat) | Structure (SMILES) | IC50 (RKO)
1 | 1200 nM | 78 nM | CCCCCCCCCCCCOC(=O)[C@@H](C)[C@@]1(O)[C@@H](O[C@@H]2OC[C@H](O)[C@H](O)[C@H]2OC(C)=O)C[C@H]2[C@@H]3CC=C4C[C@@H](O)CC[C@]4(C)[C@H]3CC[C@@]21C | 
2 | 1100 nM |  | C=CCO[C@@H]1[C@@H](OC(C)=O)[C@H](O[C@H]2C[C@H]3[C@@H]4CC=C5C[C@@H](O)CC[C@]5(C)[C@H]4CC[C@]3(C)[C@@]2(O)[C@H](C)C(=O)OCCCCCCCCCCCC)OC[C@@H]1O | 1700 nM
3 | 71 nM | 15 nM | CCCCCCCCCCCCOC(=O)[C@@H](C)[C@@]1(O)[C@@H](O[C@@H]2OC[C@H](O)[C@H](O[C@@H]3OC[C@@H](O)[C@H](O)[C@H]3OC(=O)c3ccc(OC)cc3)[C@H]2OC(C)=O)C[C@H]2[C@@H]3CC=C4C[C@@H](O)CC[C@]4(C)[C@H]3CC[C@@]21C | 0.7 nM
